Results on 97 molecules are retold here after ChEMBL document CHEMBL4513216, “Probing the Open Global Health Chemical Diversity Library for Multistage-Active Starting Points for Next-Generation Antimalarials” (ACS Infect Dis, 2020).

The nature of the data set: Toxicity liver stage against HepG2, at 10uM. The data set is classed as cell-based. Further details: test concentration 10 uM, cell line HepG2-A16-CD81EGFP. To be noted: human, HepG2-A16-CD81EGFP cells; read-out: INHIBITION
A digest of the protocol: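 Uninfected HepG2-A16-CD81EGFP cells, 3 × 10^3 per well, 1536-well, plated on prespotted compound at 10 μM final, parasite-free screening media added to match infected plates; puromycin 10 μM positive, DMSO 0.5% negative; run in parallel with 48 h PbLuc assay at 37 °C, 5% CO2; viability by CellTiter-Glo luminescence, normalized to controls.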
As for `CC(C)(C)NC(=O)C1CSCN1S(=O)(=O)c1ccccc1F` (configuration not stated), the cytotoxicity at 10 µM was -8.23%.

Consider `Cc1cc(NCCOCCS(C)(=O)=O)nc2ccccc12`, for which the cytotoxicity at 10 µM was 4.4%.

Turning to `O=C(Nc1ccccc1)C1CN(CC2CC2)CC12CCOCC2` (configuration not stated), the cytotoxicity at 10 µM is -6.36%.

As to `CS(=O)(=O)c1ccc(OCCNCc2cccc(F)c2)cc1`, the cytotoxicity at 10 µM is -9.06%.

Take `O=S1(=O)NC(C2CCCN(S(=O)(=O)N3CCCC3)C2)=Nc2ccccc21` (configuration not stated): the cytotoxicity at 10 µM stood at 2.17%.

Turning to `COCCCN1CCCN(C(C)C(=O)Nc2ccnn2C(C)C)CC1` (configuration not stated), the cytotoxicity at 10 µM is -8.8%.

Regarding `COc1cccc(Cn2ncc(N(C)CCc3ccccc3)cc2=O)c1`, the cytotoxicity at 10 µM came out at 2.93%.

On to `O=C(CN1CCCC1)Nc1c2c(cc3c1CCC3)CCC2`, for which the cytotoxicity at 10 µM was -2.1%.

`O=C(c1cccc(C(F)(F)F)c1)N1CC(=O)N(C2CCC2)CC(O)C1` (configuration not stated): the cytotoxicity at 10 µM was -3.16%.

With `Cc1ccc(C(=O)N2CCSCC2)cc1NC(=O)NCC1CCC1`, the cytotoxicity at 10 µM came out at 3.07%.

With `CN1CCCC(c2ccnc(C(=O)NC3CC3)c2)C1` (configuration not stated), the cytotoxicity at 10 µM is -29.5%.

For the molecule `CCN(CC)c1ncc(CNC2CCc3nc(C(C)C)nn3C2)s1` (configuration not stated), the cytotoxicity at 10 µM worked out at 4.24%.

With `O=C(c1c[nH]c(=O)[nH]1)N1CCc2ccccc21`, the cytotoxicity at 10 µM was determined as 81.9%.

As to `CCn1nc(C)c(CN2CCCC(c3ccc(C(=O)O)cc3)C2)c1C` (configuration not stated), the cytotoxicity at 10 µM was -8.56%.

As for `COCCCn1cnnc1CNC(=O)c1[nH]c2c(C)cc(C)cc2c1C`, the cytotoxicity at 10 µM came to 5.22%.

For the molecule `Cc1nn(C)cc1-c1cc(C(=O)NCC(C)(C)c2ccccc2F)n[nH]1`, the cytotoxicity at 10 µM stood at 6.82%.

Take `Cc1cc(CN2CCC(CNC(=O)c3cnc(C)nc3C)C2)[nH]n1` (configuration not stated): the cytotoxicity at 10 µM was -140%.

For `Cc1cnc(CCN(C)C(=O)c2ccc(O)nc2C)s1`, the cytotoxicity at 10 µM was -1.56%.

In the case of `Cc1noc2ncc(C(=O)NCC3CCS(=O)(=O)C3)cc12` (configuration not stated), the cytotoxicity at 10 µM was -18.9%.

As for `Cc1noc(C)c1-c1ccnc(C2CCN(C3CCOCC3)CC2)c1`, the cytotoxicity at 10 µM was -28.7%.

For `CN(C)CCn1ccc2ccc(NC(=O)c3ccncc3F)cc21`, the cytotoxicity at 10 µM is -1.53%.

`N#CC1(NC(=O)Cc2cc(Cl)c3c(c2)OCCO3)CCC1`: the cytotoxicity at 10 µM was -8.05%.

Take `COc1ccc2c(c1)C(=O)N(C)C1(CCN(C(=O)OC(C)(C)C)CC1)N2`: the cytotoxicity at 10 µM came out at 25.1%.

Regarding `Cc1c(CN2CCCC2c2cncc(CN3CCCC3)n2)cnn1C` (configuration not stated), the cytotoxicity at 10 µM was -1.15%.

In the case of `O=C(c1ccc2c(c1)CCC2)N1CCn2ncnc2C1`, the cytotoxicity at 10 µM is -5.26%.

Take `Cc1c(CC(=O)N2CCN(C(C)C)CC2)nnn1-c1ccccc1`: the cytotoxicity at 10 µM was -3.64%.

For `CCc1c(C(=O)N2CC(C)OC(C)(C)C2)cnn1-c1ccccn1` (configuration not stated), the cytotoxicity at 10 µM is -2.51%.

Take `CC(C)(C)c1cnc(CNCC2CCCN2c2cccnn2)o1` (configuration not stated): the cytotoxicity at 10 µM is -2.2%.

On to `CCc1ccc(CN2CCCCC2c2n[nH]cc2-c2cc(C)no2)cc1` (configuration not stated), for which the cytotoxicity at 10 µM is 35%.

On to `COCC1COCCC12CCN(S(=O)(=O)c1ccccc1C)CC2` (configuration not stated), for which the cytotoxicity at 10 µM is -5.42%.

Regarding `CN(C)C(=O)CN1C[C@H]2CC[C@@H](C1)N(Cc1cccc(Cl)c1Cl)C2`, the cytotoxicity at 10 µM is -5.3%.

For `COCc1noc(Cn2c(C3CC3)nc3ccccc32)n1`, the cytotoxicity at 10 µM is 13.2%.

With `CCn1cc(CN2CCc3nc(-c4ccccn4)nc(O)c3C2)cn1`, the cytotoxicity at 10 µM is -2.25%.

As for `CCc1ncc(CN2CCC(Oc3ccccc3OC)CC2)cn1`, the cytotoxicity at 10 µM was -8.17%.

In the case of `CC(=O)c1ccccc1NC(=O)CCN1CCSCC1`, the cytotoxicity at 10 µM is -7.88%.

Turning to `COc1ccc2c(c1)C(C(=O)NCCN1CCOC1=O)CC(=O)N2` (configuration not stated), the cytotoxicity at 10 µM was found to be 8.68%.

As to `O=C(NC1(C(=O)O)CCCCC1)C1Cc2ccccc2O1` (configuration not stated), the cytotoxicity at 10 µM stood at 10.9%.

As for `CCCn1cc(C(=O)NC(CC(=O)O)c2ccco2)c(C)n1` (configuration not stated), the cytotoxicity at 10 µM is -61.4%.

`O=C(NCCn1cccc1)C1CCN(C2CCCCC2)CC1`: the cytotoxicity at 10 µM was -0.467%.

As to `Cc1cc(C[S+]([O-])CC(=O)NCC(C)C)no1` (configuration not stated), the cytotoxicity at 10 µM is -4.17%.

As to `Cc1ccccc1N1CCCN(C(=O)CCc2ccncc2)CC1`, the cytotoxicity at 10 µM was -9.88%.

For `CCN(CC)S(=O)(=O)c1ccc(CNC(=O)N2CCC(C#N)CC2)cc1`, the cytotoxicity at 10 µM turned out to be 20%.

For `O=C(NCCc1nncn1C1CC1)C1(Cc2ccccc2)CCC1`, the cytotoxicity at 10 µM came to 7.87%.

For the molecule `O=C(c1ccc(O)c(Cl)c1)N1CCN(c2nccs2)CC1`, the cytotoxicity at 10 µM is -10.3%.

As to `CNC(=O)C1CCN(c2ncc3c(n2)CCN3c2ccccc2)C1` (configuration not stated), the cytotoxicity at 10 µM was -10.1%.

`CCN(CC)C(=O)CC[C@@H]1CNC(=O)[C@@H]2C[C@H](NC(=O)C3CC3)CN12`: the cytotoxicity at 10 µM came out at 5.76%.

Turning to `CCc1ccc(CN2CC[C@@H]3CN(S(C)(=O)=O)CCO[C@@H]3C2)o1`, the cytotoxicity at 10 µM was -0.461%.

Turning to `CC1CCN(c2cncc(CCC3CCCN3)n2)CC1` (configuration not stated), the cytotoxicity at 10 µM is 4.52%.

As for `CC(C)N1Cc2c(C(=O)N3CCOCC3)nn(C)c2C1`, the cytotoxicity at 10 µM came to 0.0756%.

On to `O=C(c1ccc2sccc2c1)N1CCC(C(=O)O)(n2ccnc2)CC1`, for which the cytotoxicity at 10 µM was 2.69%.

As for `Cc1cc(CN2C[C@H]3CCC[C@@]3(COCC(=O)N3CCCC3)C2)no1`, the cytotoxicity at 10 µM is 8.31%.

For `CCNC(=O)[C@@H]1C[C@@H](N)CN1C(=O)c1[nH]c2ccccc2c1CC`, the cytotoxicity at 10 µM came to 0.106%.

For `O=C(NCCCN1CCOCC1)c1cccc(OCc2ccccc2)c1`, the cytotoxicity at 10 µM was -4.87%.

Consider `COc1cccc(C(=O)NS(=O)(=O)c2cc(Cl)sc2Cl)c1OC(F)F`, for which the cytotoxicity at 10 µM is -0.268%.

Regarding `CCn1c(C)nnc1SCCNC(=O)c1cccc2ccnn12`, the cytotoxicity at 10 µM is -54.6%.

Consider `Cc1nc2ccc(C(=O)N3CCC(COc4ccccn4)CC3)cc2[nH]1`, for which the cytotoxicity at 10 µM is -8.09%.

For `Clc1ccc(NCc2nnc(C3CC3)o2)cc1Cl`, the cytotoxicity at 10 µM is -12.4%.

With `CN(C)c1nccc(N2CCO[C@H]3CN(Cc4ccsc4)C[C@H]32)n1`, the cytotoxicity at 10 µM stood at 8.93%.

Turning to `CC(C)(C)CN(CCC#N)C(=O)Cc1ccc(-n2cnnn2)cc1`, the cytotoxicity at 10 µM stood at 1.18%.

Take `COc1cccc(CC2CCCN2Cc2nccn2C)c1` (configuration not stated): the cytotoxicity at 10 µM was -6.16%.

Take `CCN(Cc1cccc(C(=O)Nc2c(C)cnn2C)c1)[C@H]1COC[C@@H]1O`: the cytotoxicity at 10 µM was -1.58%.

For `Cc1cc(C(=O)NC2CCN(c3ncccc3C#N)CC2)no1`, the cytotoxicity at 10 µM is -7.25%.

As for `CC(C)c1nc(C2CCCN2Cc2ccncc2Cl)no1` (configuration not stated), the cytotoxicity at 10 µM is -2.83%.

Take `CCN(CCn1cccn1)Cc1nc(-c2cc(F)ccc2F)oc1C`: the cytotoxicity at 10 µM was -1.57%.

`CCCC(C)N(C)Cc1nnc(-c2ccc(Br)s2)o1` (configuration not stated): the cytotoxicity at 10 µM is -1.16%.

Turning to `Cc1nnc([C@]23COC[C@H]2CN(Cc2cccs2)C3)o1`, the cytotoxicity at 10 µM was -3.34%.

As for `CC(C)CC1COCCN1C(=O)Cc1cccs1` (configuration not stated), the cytotoxicity at 10 µM is 5.84%.

With `Cc1nccn1CCCC(=O)N1CCC(Nc2cccnn2)CC1`, the cytotoxicity at 10 µM is -17.3%.

With `CC(Cn1cccn1)NCC(=O)NCCc1cccs1` (configuration not stated), the cytotoxicity at 10 µM is -12.7%.

Regarding `COCC(=O)N1CCn2c(CN3CCN(C)CC3)cnc2C1`, the cytotoxicity at 10 µM was -70%.

For the molecule `c1nc(CCC2CCCCN2)cc(N2CCCC2)n1` (configuration not stated), the cytotoxicity at 10 µM was -21.6%.

In the case of `CCc1noc(CC)c1CC(=O)N1CCN(C(=O)C2CCCC2)CC1`, the cytotoxicity at 10 µM was -4.78%.

Turning to `CC1=NC2(CCN(CC(C)c3ccccc3)CC2)C(=O)N1` (configuration not stated), the cytotoxicity at 10 µM stood at 5.33%.

Take `Cc1ncsc1CN1CC(C)(C2CC2)CC1=O` (configuration not stated): the cytotoxicity at 10 µM worked out at 0.832%.

As to `Cc1nnsc1CN1C[C@@H]2CC[C@H]1CN(Cc1ccc(F)cc1)C2`, the cytotoxicity at 10 µM is -7.44%.

Consider `Cc1ccc(-c2cn3c(n2)CO[C@@H](CNCc2nccs2)C3)cc1`, for which the cytotoxicity at 10 µM was -7.31%.

In the case of `CC1(C)Cc2ccccc2-c2nc(NCCCO)[nH]c(=O)c21`, the cytotoxicity at 10 µM came out at 3.57%.

For the molecule `CC(C)C(O)CNC(=O)Nc1cnn(Cc2ccccc2)c1` (configuration not stated), the cytotoxicity at 10 µM was found to be 6.61%.

Consider `CNC(=O)NC(=O)CCSCc1cc(Cl)cc2cccnc12`, for which the cytotoxicity at 10 µM was -8.06%.

Turning to `COCCc1noc(C2CCN(C(=O)Nc3cccs3)CC2)n1`, the cytotoxicity at 10 µM was -10.6%.

Take `CCCNC(=O)C1CCN(Cc2csc(CC)n2)CC1`: the cytotoxicity at 10 µM was -10.4%.

For `CC(=O)N[C@@H]1CN(C(=O)CC2CC2)C[C@H]1O`, the cytotoxicity at 10 µM was -7.1%.

Take `Cc1ccc(OCCNC(=O)C(C)n2cncn2)cc1` (configuration not stated): the cytotoxicity at 10 µM was -3.53%.

For the molecule `Cc1ccc(CNC(=O)Nc2nnc(C)s2)cn1`, the cytotoxicity at 10 µM was -0.243%.

As to `COc1ccc(Cl)cc1C(=O)NCC1CCN(C(=O)c2ccoc2)CC1`, the cytotoxicity at 10 µM is 10.1%.

For the molecule `O=C(c1ccncc1)N1C[C@@H]2OCCN(CCN3CCCC3)[C@@H]2C1`, the cytotoxicity at 10 µM was -77.1%.

`Cn1cc(-c2cnc(N3CCCC3)nc2)cc1C(=O)O`: the cytotoxicity at 10 µM is -16.3%.

Regarding `COc1ccc(C2Nc3cc(Cl)ccc3C3=NCCN32)cc1CO` (configuration not stated), the cytotoxicity at 10 µM is -19.3%.

For `CN(CCOc1cccc(CNS(C)(=O)=O)c1)C1CCOCC1`, the cytotoxicity at 10 µM stood at 2.37%.

In the case of `Cc1cc(C(=O)N2CCCC2CN2CCCC2)no1` (configuration not stated), the cytotoxicity at 10 µM was 10%.

Turning to `O=C(NCCOc1ccc(C(F)(F)F)cn1)c1ccoc1`, the cytotoxicity at 10 µM is -10.1%.

On to `CS(=O)(=O)N1CCCn2nc(CNc3ncccn3)cc2C1`, for which the cytotoxicity at 10 µM came out at 4.83%.

In the case of `CCn1ccc(-c2cc(C(=O)O)n3ncc(Cl)c3n2)n1`, the cytotoxicity at 10 µM was -3.05%.

In the case of `Cc1nnc(SCCNC(=O)c2cc(S(N)(=O)=O)ccc2F)s1`, the cytotoxicity at 10 µM is -1.4%.

Regarding `CN(C(=O)Nc1ccncc1)C1CCN(c2ccc(Cl)cc2)CC1`, the cytotoxicity at 10 µM stood at 1.44%.

With `CCn1cc(CNC(=O)CC(C)C)cn1`, the cytotoxicity at 10 µM turned out to be 4.18%.

On to `CC1CC2(CCN(C(=O)c3c[nH]cn3)CC2)c2ccccc21` (configuration not stated), for which the cytotoxicity at 10 µM worked out at 2.44%.
